Experimental data as given in ChEMBL document CHEMBL4017542, “Identification of a Novel 1,2,3,4-Tetrahydrobenzo[b][1,6]naphthyridine Analogue as a Potent Phosphodiesterase 5 Inhibitor with Improved Aqueous Solubility for the Treatment of Alzheimer's Disease” (J Med Chem, 2017).
Converted amounts (≈) assume the structure as drawn. The source made the active and inactive calls. The rule behind the calls is not given here.

Experiments:
[1] = Kinetic solubility of compound in phosphate buffer after 18 hrs by turbidimetric method; type: physicochemical; conditions: read-out: Kinetic_solubility
Procedure, shortened: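 Compound serially diluted in DMSO at 100x final and diluted 100-fold into phosphate buffered saline. After 18 h at 37°C, turbidity read at 540 nm. Turbid if absorbance exceeded blank mean + 3 SD. Result is the highest concentration showing no turbidity.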

[2] = biological target: cGMP-specific 3',5'-cyclic phosphodiesterase (Homo sapiens, UniProt O76074); experiment: Inhibition of human recombinant PDE5A1 using FAM-labelled cGMP as substrate after 60 mins by fluorescence polarization assay
Procedure, shortened: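 Fluorescence polarization assay, room temperature, 60 min, with 100 nM FAM-cGMP and 0.1-0.45 ng PDE5 or 22.5-250 ng PDE6. Binding agent then added for 60 min; read at ex 485/em 528 nm. Duplicates at each concentration. Activity normalized to no-compound and no-enzyme controls; IC50 from sigmoidal dose-response fit.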

[3] = Plasma concentration in mouse at 25 mg/kg, ip measured at 0.25 hrs post dose by LC/MS analysis; type: ADME, organism-based
Procedure, shortened: (§1)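 Mice given 25 mg/kg i.p., 3 animals per time point, sampled up to 2 h. Plasma taken from heparinized retro-orbital blood; brain homogenized in methanol. Both extracted with methanol plus internal standard and quantified by LC/MS against a standard curve. Half-life from single-phase exponential decay fit.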

Mus musculus [4] = experiment: Antialzheimer activity in 3 to 4 months old APP1/PS1 transgenic mouse assessed as effect on freezing at 3 mg/kg, ip administered daily for 3 weeks measured at age of 6 to 7 months by contextual fear memory test (reference value: 15%); type: functional
Procedure, shortened: (§2)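 Mice (APP/PS1 or wild-type) dosed 3 mg/kg i.p. daily for 3 weeks from age 3-4 months. Contextual fear learning scored 24 h after training as freezing (no movement except respiration) over 5 min in the training chamber. Mice tested at 3-4 months or at 6-7 months of age. Experiments blind; mean ± SEM.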

Mus musculus [5] = experiment: Toxicity in wild type C57Bl6 mouse assessed as effect on freezing at 3 mg/kg, ip administered daily for 3 weeks by contextual fear memory test; type: organism-based; conditions: in vivo, 504 h; procedure, shortened: as §2
Mus musculus [6] = experiment: Elevation of cGMP levels in hippocampal slices of wild type C57Bl6 mouse at 3 mg/kg, ip administered for 30 mins followed by foot shock measured at 10 to 60 secs after shock by enzyme immunoassay relative to control; type: functional
Procedure, shortened: (§3)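 Male and female C57Bl6 mice, 2-3 months old, 20-25 g, given i.p. drug or vehicle (2% DMSO & 2% Tween). Foot shock 30 min after dosing; killed by cervical dislocation and decapitation at 10 s, 1 min or 3 min. Hippocampi snap-frozen. cGMP measured by enzyme immunoassay in duplicate and normalised to BCA protein; n=3 per group; compared with vehicle.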

Mus musculus [7] = experiment: Antialzheimer activity in 3 to 4 months old APP1/PS1 transgenic mouse assessed as effect on number of errors at 3 mg/kg, ip administered daily for 3 weeks measured at age of 6 to 7 months by 2 day radial arm water maze test (reference value: 2.5); type: functional
Mus musculus [8] = experiment: Toxicity in wild type C57Bl6 mouse assessed as effect on number of errors at 3 mg/kg, ip administered daily for 3 weeks by 2 day radial arm water maze test; type: organism-based; conditions: in vivo
Procedure, shortened: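 Wild-type mice given 3 mg/kg i.p. daily for 3 weeks from age 3-4 months. Tested in 2-day radial arm water maze, with a hidden platform in one of 6 arms. Errors counted, averaged per mouse over blocks of 3 trials. Blind scoring; SEM.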

Liver [9] = experiment: Half life in human liver microsomes at 1 uM measured up to 60 mins by LC-MS/MS analysis; type: ADME, microsome; conditions: 1 h
Procedure, shortened: (§4)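 Liver microsomes incubated with test compound at 1 µM final, 37°C, after a 3 min preincubation without cofactor, alongside a testosterone control. Protein precipitated; samples analyzed by LC-MS/MS with electrospray. Peak area ratio to internal standard compared with time 0 to give % remaining. Half-life from single-phase exponential decay fit.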

Liver [10] = experiment: Half life in mouse liver microsomes at 1 uM measured up to 60 mins by LC-MS/MS analysis; type: ADME, microsome; conditions: 1 h; procedure, shortened: as §4
Mus musculus [11] = experiment: Antialzheimer activity in APP1/PS1 transgenic mouse assessed as effect on number of errors at 3 mg/kg, ip administered daily for 3 weeks by 2 day radial arm water maze test (reference value: 3); type: functional
Mus musculus [12] = experiment: Elevation of cGMP levels in hippocampal slices of wild type ip dosed C57Bl6 mouse administered for 30 mins followed by foot shock measured at 10 to 60 secs after shock by enzyme immunoassay; type: functional, organism-based
Procedure, shortened: (§5)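 2-3 month old male and female C57Bl6 mice (20-25 g) dosed i.p. at 3 or 10 mg/kg in 2% DMSO & 2% Tween, or vehicle alone. Foot shock given 30 min later. Killed 10 s, 1 min or 3 min after shock. Hippocampi snap frozen. cGMP measured by enzyme immunoassay in duplicate and normalized to BCA protein. n=3 per group.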

Mus musculus [13] = experiment: Elevation of cGMP levels in hippocampal slices of wild type C57Bl6 mouse at 3 to 10 mg/kg, ip administered for 30 mins followed by foot shock measured at 10 to 180 secs after shock by enzyme immunoassay; type: functional, organism-based; procedure, shortened: as §5
[14] = Drug level in mouse brain at 25 mg/kg, ip measured at 0.25 hrs post dose by LC/MS analysis; type: ADME, organism-based; conditions: read-out: Drug uptake; procedure, shortened: as §1
Mus musculus [15] = experiment: Plasma half life in mouse at 25 mg/kg, ip measured at 0.25 hrs post dose by LC/MS analysis; type: ADME, organism-based; conditions: in vivo; procedure, shortened: as §1
Hippocampus [16] = experiment: Antialzheimer activity in […] transgenic mouse hippocampal slices assessed as long-term residual potentiation at 50 nM administered via bath perfusion for 10 mins prior to tetanus measured at the last 5 mins of 2 hrs recording (reference value: 137.90 +/- 10.83%); type: functional
Procedure, shortened: (§6)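 Acute hippocampal slices from 3–4 month old APP/PS1 transgenic mice or WT littermates. Slices received 50 nM compound or vehicle through bath perfusion for 10 min before tetanus. Residual potentiation was taken as the mean over the last 5 min of a 2 h recording. Experiments were blinded, values are SEM, and groups were compared by 2-way ANOVA for repeated measures.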

Mus musculus [17] = experiment: Elevation of cGMP levels in hippocampal slices of wild type C57Bl6 mouse at 10 mg/kg, ip administered for 30 mins followed by foot shock measured at 10 to 60 secs after shock by enzyme immunoassay relative to control; type: functional; procedure, shortened: as §3
Mus musculus [18] = experiment: Antialzheimer activity in APP1/PS1 transgenic mouse assessed as rescue contextual memory by measuring freezing at 3 mg/kg, ip administered daily for 3 weeks by contextual fear memory test (reference value: 15%); type: functional; procedure, shortened: as §2
Hippocampus [19] = experiment: Effect on long-term residual potentiation in wild type C57Bl6 mouse hippocampal slices at 50 nM administered via bath perfusion for 10 mins prior to tetanus measured at the last 5 mins of 2 hrs recording; type: ADME, tissue-based; conditions: 0.05 µM; procedure, shortened: as §6
Mus musculus [20] = experiment: Antialzheimer activity in 3 to 4 months old APP1/PS1 transgenic mouse model assessed as long-term residual potentiation in hippocampal slices at 3 mg/kg, ip administered daily for 3 weeks measured at age of 6 to 7 months (reference value: 164.11 +/- 10.36%); type: functional
Mus musculus [21] = experiment: Elevation of cGMP levels in hippocampal slices of wild type C57Bl6 mouse at 10 mg/kg, ip administered for 30 mins followed by foot shock measured at 180 secs after shock by enzyme immunoassay relative to control; type: functional; procedure, shortened: as §3
[22] = biological target: Cone cGMP-specific 3',5'-cyclic phosphodiesterase subunit alpha' (Homo sapiens, UniProt P51160); experiment: Inhibition of human recombinant PDE6C using FAM-labelled cGMP as substrate after 60 mins by fluorescence polarization assay
Homo sapiens = organism: Homo sapiens; experiment: Selectivity ratio of IC50 for human recombinant PDE6C to IC50 for human recombinant PDE5A1

Cone cGMP-specific 3',5'-cyclic phosphodiesterase subunit alpha', sequence (P51160 whole entry): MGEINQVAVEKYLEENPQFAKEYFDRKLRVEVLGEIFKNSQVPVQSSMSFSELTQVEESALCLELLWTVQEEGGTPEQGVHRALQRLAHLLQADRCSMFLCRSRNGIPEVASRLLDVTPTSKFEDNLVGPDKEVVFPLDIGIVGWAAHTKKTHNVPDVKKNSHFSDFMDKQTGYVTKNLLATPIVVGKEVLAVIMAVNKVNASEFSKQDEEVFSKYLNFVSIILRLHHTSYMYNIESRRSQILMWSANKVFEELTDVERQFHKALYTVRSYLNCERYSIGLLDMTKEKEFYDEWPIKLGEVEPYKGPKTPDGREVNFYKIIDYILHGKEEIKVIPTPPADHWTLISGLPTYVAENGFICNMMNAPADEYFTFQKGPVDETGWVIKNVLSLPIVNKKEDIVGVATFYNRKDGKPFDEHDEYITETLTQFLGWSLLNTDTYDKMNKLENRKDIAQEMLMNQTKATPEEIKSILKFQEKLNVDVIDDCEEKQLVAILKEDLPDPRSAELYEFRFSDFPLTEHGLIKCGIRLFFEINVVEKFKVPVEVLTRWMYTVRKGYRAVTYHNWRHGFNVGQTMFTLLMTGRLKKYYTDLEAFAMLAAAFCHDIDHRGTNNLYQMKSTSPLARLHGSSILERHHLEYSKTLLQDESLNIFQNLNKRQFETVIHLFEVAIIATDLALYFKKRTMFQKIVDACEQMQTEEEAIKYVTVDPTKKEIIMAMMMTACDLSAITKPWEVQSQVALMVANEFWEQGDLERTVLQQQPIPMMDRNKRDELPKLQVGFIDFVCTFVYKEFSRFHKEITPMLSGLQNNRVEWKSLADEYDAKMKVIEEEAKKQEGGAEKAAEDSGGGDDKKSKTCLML

Q: With `COc1ccc(CNc2c(CO)cnc3c(C4CC4)cc(C#N)cc23)cc1Cl` as the molecule, how does the solubility kinetic at 18 h [1] read?
A: < 3.9 µM

Q: Which IC50 [2] does the source give for `CCN1CCc2nc3ccc(C#N)cc3c(NCc3ccc(OC)c(Cl)c3)c2C1` here?
A: 0.19 nM

Q: For `CC(=O)N1CCc2nc3ccc(C#N)cc3c(NCc3ccc(F)c(Cl)c3)c2C1`, which IC50 [2] is on record?
A: 1.5 nM

Q: With `COc1ccc(CNc2c3c(nc4ccc(C#N)cc24)CCN(C(C)=O)C3)cc1Cl` as the molecule, how does the concentration at 0.25 h [3] read?
A: 1570 ng/mL

Q: And the Activity (Mus musculus [4])?
A: 40%

Q: And the Activity (Mus musculus [5])?
A: 30%

Q: What about the “fold change (FC)” value (Mus musculus [6]) of the same molecule?
A: 1.5

Q: And the Activity (Mus musculus [7])?
A: 1

Q: And the Activity (Mus musculus [8])?
A: Non-Toxic

Q: And the t1/2 (Liver [9])?
A: 6 min

Q: And the t1/2 (Liver [10])?
A: 3.2 min

Q: What about the Activity (Mus musculus [11]) of the same molecule?
A: 1

Q: What about the Activity (Mus musculus [12]) of the same molecule?
A: Dose-dependent effect

Q: What about the Activity (Mus musculus [13]) of the same molecule?
A: Active

Q: What about the concentration at 0.25 h [14] of the same molecule?
A: 492 ng/g

Q: And the t1/2 (Mus musculus [15])?
A: 64.2 min

Q: And the Activity (Hippocampus [16])?
A: 201.76%

Q: And the “fold change (FC)” value (Mus musculus [17])?
A: 1.7

Q: What about the solubility kinetic at 18 h [1] of the same molecule?
A: > 500 µM

Q: What about the Activity (Mus musculus [18]) of the same molecule?
A: 30%

Q: What about the Activity (Hippocampus [19]) of the same molecule?
A: Non-Toxic

Q: What about the Activity (Mus musculus [20]) of the same molecule?
A: 226.22%

Q: What about the “fold change (FC)” value (Mus musculus [21]) of the same molecule?
A: 1.3

Q: With `CC(=O)N1CCc2nc3ccc(C#N)cc3c(NCc3ccnc(Cl)c3)c2C1` as the molecule, how does the IC50 [2] read?
A: 57 nM

Q: With `COc1ccc(CNc2c3c(nc4ccc(Br)cc24)CCN(C(C)=O)C3)cc1Cl` as the molecule, how does the IC50 [2] read?
A: 3.1 nM

Q: With `CCN1Cc2nc3ccc(C#N)cc3c(NCc3ccc(OC)c(Cl)c3)c2C1=O` as the molecule, how does the IC50 [22] read?
A: 6.6 nM

Q: And the solubility kinetic at 18 h [1]?
A: 3.1 µM (≈ 1.26 µg/mL)

Q: What about the Ratio IC50 (Homo sapiens) of the same molecule?
A: 100

Q: With `COc1ccc2nc3c(c(NCc4ccc(OC)c(Cl)c4)c2c1)CN(C(C)=O)CC3` as the molecule, how does the IC50 [2] read?
A: 45.2 nM

Q: Which IC50 [2] does the source give for `CC(=O)N1CCc2nc3ccc(C#N)cc3c(NCc3ccc(OC(F)(F)F)c(Cl)c3)c2C1` here?
A: 337 nM

Q: For `COc1ccc(CNc2c3c(nc4ccc(C#N)cc24)CCN(C)C3)cc1Cl`, which IC50 [2] is on record?
A: 0.59 nM

Q: Which IC50 [2] does the source give for `COc1c(F)cc(CNc2c3c(nc4ccc(C#N)cc24)CCN(C(C)=O)C3)cc1Cl` here?
A: 0.32 nM
